Measured values gathered from unrelated publications.
Each line is one published result; the experiments were not run side by side.
Target: Serine/threonine-protein kinase Nek1 (NEK1, Homo sapiens, UniProt Q96PY6)
Sequence (Q96PY6 1-1258, as in one of the studies): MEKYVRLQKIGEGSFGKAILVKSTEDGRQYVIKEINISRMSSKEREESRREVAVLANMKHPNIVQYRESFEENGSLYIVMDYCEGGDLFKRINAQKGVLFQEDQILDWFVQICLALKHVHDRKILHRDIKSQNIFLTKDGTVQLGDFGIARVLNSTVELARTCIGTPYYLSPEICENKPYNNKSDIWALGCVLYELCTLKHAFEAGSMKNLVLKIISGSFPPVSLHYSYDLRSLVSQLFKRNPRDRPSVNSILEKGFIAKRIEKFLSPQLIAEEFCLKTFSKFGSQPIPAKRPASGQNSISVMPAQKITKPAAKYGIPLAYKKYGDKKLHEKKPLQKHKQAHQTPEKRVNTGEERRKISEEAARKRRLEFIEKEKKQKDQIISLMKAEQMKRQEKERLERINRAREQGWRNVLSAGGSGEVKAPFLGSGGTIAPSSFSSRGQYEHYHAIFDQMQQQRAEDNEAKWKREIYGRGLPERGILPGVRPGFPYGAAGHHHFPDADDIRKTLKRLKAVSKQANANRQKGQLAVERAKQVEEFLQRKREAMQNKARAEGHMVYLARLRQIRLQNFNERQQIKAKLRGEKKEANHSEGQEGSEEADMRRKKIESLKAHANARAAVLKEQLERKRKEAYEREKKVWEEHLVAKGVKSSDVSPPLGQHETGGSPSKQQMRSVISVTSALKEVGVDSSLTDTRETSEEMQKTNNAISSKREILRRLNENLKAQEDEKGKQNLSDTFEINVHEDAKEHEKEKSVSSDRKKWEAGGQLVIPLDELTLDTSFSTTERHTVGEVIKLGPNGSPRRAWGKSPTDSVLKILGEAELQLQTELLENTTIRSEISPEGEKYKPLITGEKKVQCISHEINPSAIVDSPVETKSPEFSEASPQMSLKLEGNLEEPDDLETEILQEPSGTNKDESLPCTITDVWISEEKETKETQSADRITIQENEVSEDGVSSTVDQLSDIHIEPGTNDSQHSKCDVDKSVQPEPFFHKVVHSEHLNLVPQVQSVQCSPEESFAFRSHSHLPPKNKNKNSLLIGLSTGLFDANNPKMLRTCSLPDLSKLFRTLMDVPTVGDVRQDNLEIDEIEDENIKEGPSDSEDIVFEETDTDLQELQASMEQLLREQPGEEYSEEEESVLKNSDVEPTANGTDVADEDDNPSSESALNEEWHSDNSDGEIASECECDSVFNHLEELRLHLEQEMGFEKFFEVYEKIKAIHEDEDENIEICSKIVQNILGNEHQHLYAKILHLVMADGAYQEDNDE

SMILES	assay	test system	conditions	quantity	result
CCN1CCN(Cc2ccc(NC(=O)c3ccc(C)c(/C=C/c4cnc5[nH]ccc5c4OC)c3)cc2C(F)(F)F)CC1	target engagement in cells, inhibitor, chemoproteomics	A-375	0.5 µM	inhibition	-15.8%
C[C@@H](c1cccc(C#N)c1)n1cc(Cl)cc(C(N)=O)c1=N	cell-free assay, competition with immobilised ligand	–	1 µM	remaining binding	100%
N#CCCc1ccc2c(c1)-c1[nH]c3ccc([N+](=O)[O-])cc3c1CC(=O)N2	cell-free assay	–	0.5 µM	remaining signal	132%
c1cnn2ncc(-c3ccnc(N4CCC45COC5)n3)c2c1	binding	–	1 µM	remaining binding	100%
CCN1CCN(Cc2ccc(NC(=O)c3ccc(C)c(Oc4ccnc5[nH]ccc45)c3)cc2C(F)(F)F)CC1	target engagement in cells, inhibitor, chemoproteomics	A-375	0.5 µM	inhibition	-10.4%
CO[C@@H](C)c1c(Nc2ccc([C@@H](N(C)C(=O)C3CCS(=O)(=O)CC3)C(F)(F)F)cc2)cnc2cc(Cl)nn12	cell-free assay, competition with immobilised ligand	–	1 µM	remaining binding	100%
CC(C)(C)c1nc2c(s1)c1nc(N)ncc1c1ccc(NS(=O)(=O)c3c(F)cccc3F)c(F)c12	enzyme activity, inhibitor, radiometric	–	1 µM	remaining activity	92%
O=C1Nc2ccc(Cl)cc2C1=Cc1cc(Cl)c(O)c(Cl)c1	cell-free assay	–	0.5 µM	remaining signal	81.5%
CCCS(=O)(=O)Nc1ccc(F)c(C(=O)c2c[nH]c3ncc(-c4ccc(Cl)cc4)cc23)c1F	enzyme activity, inhibitor	–	1 µM	inhibition	< 20%
C[C@@H]1CN(c2cc(-c3n[nH]c4ccc(OC5(C)CC5)cc34)ncn2)C[C@H](C)O1	cell-free assay, competition with immobilised ligand	–	0.1 µM	remaining binding	100%
COc1cccc2c(NCc3ccccc3)nc(-n3c(N)nc4ccccc43)nc12	target engagement in cells, inhibitor, chemoproteomics	–	20 mM	inhibition	-13%
COc1cc2ncnc(Nc3ccc(Oc4ccccc4)c(C)c3C)c2cc1OC	enzyme activity, inhibitor	–	1 µM	inhibition	-2%
Cc1c(NC(=O)c2cc(C(N)=O)nc3cc(F)ccc23)c(C(F)(F)F)nn1Cc1ccc(C(C)(C)C)cc1	cell-free assay, competition with immobilised ligand	–	1 µM	remaining binding	97%
CN1CC(Oc2cnc(C#N)cc2-c2ccn3nc(NC(=O)C4CC4)cc3c2)C1	enzyme activity, inhibitor	–	1 µM	inhibition	8%
Cn1cnc(Br)c1C1=CN(c2ncnc3[nH]cnc23)CCS1	enzyme activity, inhibitor, radiometric	–	50 nM	inhibition	33.1%
C[C@@H]1CN(c2cc(-c3nn(C)c4ccc(OC5(C)CC5)cc34)ncn2)C[C@H](C)O1	cell-free assay, competition with immobilised ligand	–	1 µM	remaining binding	83%
Cc1ccc(Nc2nccc(N(C)c3ccc4c(C)n(C)nc4c3)n2)cc1S(N)(=O)=O	enzyme activity, inhibitor	–	0.5 µM	remaining activity	105%
C[C@H](c1ccnc(Nc2nc3ccc(-c4cc(N(C)C)ncn4)cc3[nH]2)c1)N1CCN(C(=O)CC(F)(F)F)CC1	cell-free assay, competition with immobilised ligand	–	0.1 µM	remaining binding	93%
O=C(Nc1cnn(-c2csc(C(=O)NC3COC3)c2)c1)Nc1ccccc1Cl	enzyme activity, inhibitor	–	5 µM	remaining activity	112%
CS(=O)(=O)CCNCc1ccc(-c2ccc3ncnc(Nc4ccc(OCc5cccc(F)c5)c(Cl)c4)c3c2)o1	cell-free assay	–	0.5 µM	remaining signal	71.8%
O=C(Nc1cnn(-c2csc(C(=O)NC3COC3)c2)c1)Nc1c(F)cccc1Cl	enzyme activity, inhibitor	–	5 µM	remaining activity	77.2%
Nc1c(C(=O)NCc2ccc(C(=O)NCCCC3CCCCC3)cc2)cnn1-c1ccccc1	cell-free assay, competition with immobilised ligand	–	0.1 µM	remaining binding	84%
